# Screening results from PubChem.
# Pf Dd2 inh = blocks growth of Plasmodium falciparum Dd2 parasites; actives 2.3% (n = 94,000); P. falciparum Dd2 growth, SYBR Green, 72 h; stronger effect = lower value; activity change, % at 10 µM; AID 1159554; in the data active = activity change below about -80%; inconclusive = no clear call, values can overlap the other calls
# IDH1 mut inh = blocks human IDH1 R132H reductase activity | O75874 | diaphorase/resazurin fluorescence, 60 min | inhibition, % at 10 µM | actives 0.18% (n = 70,000) | AID 624101; in the data active = inhibition above about 34%; inconclusive = no clear call, values can overlap the other calls; inactive = below about 11%;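 note: 0% = DMSO and 100% = no enzyme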
# Target sequence (O75874 whole entry R132H): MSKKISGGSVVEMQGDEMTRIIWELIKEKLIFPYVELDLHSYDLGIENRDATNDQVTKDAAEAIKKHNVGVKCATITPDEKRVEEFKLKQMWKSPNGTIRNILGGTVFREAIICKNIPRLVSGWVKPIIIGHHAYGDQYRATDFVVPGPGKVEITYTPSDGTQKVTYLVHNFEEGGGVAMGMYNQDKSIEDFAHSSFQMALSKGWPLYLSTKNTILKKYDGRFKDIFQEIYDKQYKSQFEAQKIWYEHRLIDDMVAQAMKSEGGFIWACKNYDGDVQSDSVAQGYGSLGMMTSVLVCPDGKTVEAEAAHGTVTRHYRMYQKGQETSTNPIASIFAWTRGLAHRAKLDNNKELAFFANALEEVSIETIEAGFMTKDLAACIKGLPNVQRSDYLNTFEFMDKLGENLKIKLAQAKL
# KDM4C inh = KDM4C (human) demethylase inhibition; Q9H3R0; GST-KDM4C 2-372, H3K9me3 peptide, LANCE TR-FRET; inhibition, % at 12.5 µM; actives 0.15% (n = 96,000);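 active = mean replicate inhibition above about 25%, with at least 55% of replicates also reaching it, limit read from the data, passing the limit was not always enough; inconclusive = only one of those two conditions met; inactive = neither condition met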
#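 Material: GST-tagged GASC-1 (JMJD2C) catalytic fragment, aa 2-372. Input: enzyme final amount 10 nM. Medium: HEPES buffer, pH 7.5, plus ascorbate. Reagent: H3K9me3 peptide substrate, Fe(II), 2-oxoglutarate. Doses: single dose. Times: reaction 30 min RT, detection step 1 h RT. Measured by: LANCE TR-FRET. Evaluation: Fall in 671/618 emission ratio as inhibition.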
# T cruzi growth-1 = T. cruzi proliferation inhibition; T. cruzi beta-gal in NIH3T3, GalScreen luminescence, 90 h; inhibition, % at 8.34 µM; actives 5.9% (n = 77,000);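 active = mean inhibition above about 93%, with at least 55% of replicates each passing it, limit read from the data, passing the limit was not always enough; inconclusive = only one of those two conditions holds; inactive = neither condition holds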
# T cruzi growth-2 = blocks T. cruzi growth in NIH3T3 host cells | shares compounds with T cruzi growth-1 | T. cruzi beta-gal in NIH3T3, GalScreen luminescence, 90 h | inhibition, % at 8.35 µM | actives 72% (n = 5,600);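 active = mean replicate inhibition above about 95% and at least 55% of replicates individually reaching it, limit read from the data; inconclusive = only one of the two criteria is met; inactive = neither criterion is met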
# T cruzi growth-3 = inhibitors of T. cruzi proliferation; shares compounds with T cruzi growth-1; T. cruzi beta-gal in NIH3T3, GalScreen luminescence, 90 h; inhibition, % at 2.09 µM; actives 21% (n = 5,600); AID 651740;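 active = mean inhibition above about 95%, with at least 55% of replicates also reaching it, limit read from the data; inconclusive = meets just one of the two conditions; inactive = meets neither condition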;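 note: plate controls were neutral control median for no effect and positive control median for full effect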
# NIH3T3 tox = NIH/3T3 (mouse) viability loss. shares compounds with T cruzi growth-1. NIH/3T3 viability, CellTiter-Glo ATP luminescence, 90 h. cytotoxicity (signal decrease), % at 8.35 µM. actives 14% (n = 5,600). AID 651742;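 active = mean signal decrease across replicates above about 35% based on untreated-well scatter, with enough replicates individually passing, limit read from the data; inconclusive = no rule stated though some were filed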;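 note: 0% = median of neutral control wells and 100% = median of positive control wells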
# 3T3 cytotox 2 = NIH/3T3 (mouse) viability loss. shares compounds with T cruzi growth-1. NIH/3T3 viability, CellTiter-Glo ATP luminescence, 90 h. inhibition, % at 24.9 µM. actives 56% (n = 5,600). AID 651744;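 active = mean loss of cell viability signal at or above a set limit, and enough replicates individually reaching it; inconclusive = meets only the mean limit or only the replicate share; inactive = meets neither condition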;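 note: 0% = median of neutral control wells and 100% = median of positive control wells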
# * marks the source's active call; other numbers are inactive results; ? = inconclusive; · = no result shown; ! = repeats disagree. Compounds with a hit are over-represented: about 5.8% of the library has one in this group of screens.
SMILES,Pf Dd2 inh,IDH1 mut inh,KDM4C inh,T cruzi growth-1,T cruzi growth-2,T cruzi growth-3,NIH3T3 tox,3T3 cytotox 2
Cc1ccc(NC(=O)C(=O)NCc2ccccn2)cc1C,·,0,·,·,·,·,·,·
C[C@@H]1CN([C@@H](C)CO)C(=O)c2cc(NS(=O)(=O)c3ccc(F)cc3)ccc2O[C@@H](C)CCCCO[C@@H]1CN(C)Cc1ccccc1,-55,-1,0,105*,99*,82,20,107*
Cc1ccc([N+](=O)[O-])cc1NS(=O)(=O)c1cccc(C(=O)Nc2ccccc2)c1,·,-1,·,·,·,·,·,·
COc1ccc(NC(=O)Nc2ccc3c(c2)C(=O)N([C@H](C)CO)C[C@@H](C)[C@@H](CN(C)S(=O)(=O)c2ccc(C)cc2)OCCCC[C@H](C)O3)cc1,-75,·,1,-80,·,·,·,·
C[C@H]1CN([C@@H](C)CO)C(=O)c2cc(/C=C/c3ccccc3)cnc2O[C@@H]1CN(C)Cc1ccccc1F,-47,0,-1,112*,111*,79,7,105*
OC[C@@H]1[C@@H](c2ccc(-c3cccc(F)c3)cc2)[C@H]2CN(Cc3cncnc3)CCCCN12,-6,·,0,60,·,·,·,·
C[C@H](CO)N1C[C@H](C)[C@H](CN(C)C(=O)Nc2ccc(C(F)(F)F)cc2)Oc2c(NC(=O)c3nc4ccccc4s3)cccc2C1=O,-55,·,0,?,103*,87,45*,80*
C[C@H]1CCCCO[C@@H](CN(C)Cc2ccccc2)[C@@H](C)CN([C@@H](C)CO)C(=O)c2cc(NS(=O)(=O)c3ccccc3)ccc2O1,-70,-4,2,16,·,·,·,·
CCC(=O)NC[C@@H]1[C@H](c2ccc(-c3cccc(F)c3)cc2)[C@H](CO)N1C(=O)CC,12,·,-1,?,12,-19,-8,-10
C[C@H](CO)N1C[C@H](C)[C@@H](CN(C)C(=O)Nc2cc(F)ccc2F)Oc2cc(C#CC3CCCC3)ccc2S1(=O)=O,-2,2,·,·,·,·,·,·
C[C@@H]1CN([C@H](C)CO)C(=O)c2ccccc2-c2ccccc2CO[C@H]1CN(C)S(=O)(=O)c1ccc(F)cc1,53,·,1,-11,·,·,·,·
COc1cc(CNC23CC4CC(CC(C4)C2)C3)ccc1OCC(N)=O,·,0,·,·,·,·,·,·
C[C@H](CO)N1C[C@H](C)[C@H](CN(C)C(=O)Nc2ccccc2)Oc2ncc(C#CC3CCCC3)cc2C1=O,-34,·,-1,61,·,·,·,·
COCC#Cc1ccc([C@H]2[C@@H](CO)N3CCCCN(C(=O)Nc4cc(F)ccc4F)C[C@H]23)cc1,-52,·,1,101*,104*,62,-1,89*
CN(C)CC#Cc1ccc([C@H]2[C@@H](CO)N3CCCCN(C(=O)Nc4cc(F)ccc4F)C[C@H]23)cc1,-40,·,5,109*,96*,50,21,101*
C[C@@H]1CN([C@@H](C)CO)S(=O)(=O)c2ccc(-c3ccccc3F)cc2O[C@@H]1CN(C)Cc1ccncc1,-5,8,4,100*,?,83,29,47*
CCOC(=O)c1c(NC(=S)Nc2cnccn2)sc(C)c1-c1ccccc1,·,1,·,·,·,·,·,·
C[C@@H]1CN([C@H](C)CO)C(=O)c2ccccc2-c2ccccc2CO[C@H]1CN(C)S(=O)(=O)c1ccc(C(F)(F)F)cc1,-52,·,0,96*,?,28,-4,20
C[C@@H]1CN([C@@H](C)CO)S(=O)(=O)c2ccc(-c3ccncc3)cc2O[C@@H]1CN(C)Cc1ccncc1,9,20,1,105*,100*,68,36*,65*
Cc1noc(C)c1S(=O)(=O)Nc1cccc2c1O[C@H](CN(C)Cc1ccc(-c3ccccc3)cc1)[C@H](C)CN([C@H](C)CO)C2=O,-48,11,0,108*,54,29,-14,2
O=C(Nc1cc(F)ccc1F)N1CCCCN2[C@H](C1)[C@H](c1ccc(-c3cncnc3)cc1)[C@@H]2CO,23,·,0,103*,6,9,-22,4
COc1ccc(-c2ccc([C@H]3[C@@H](CO)N4CCCCN(S(=O)(=O)c5cccs5)C[C@@H]34)cc2)cc1,2,·,-1,107*,116*,89,23,10
CCC(=O)N1CC[C@@H]2[C@H]1c1cc(-c3ccc(F)cc3)ccc1N(C)[C@H]2CO,-4,·,0,106*,100*,94,-25,-7
C[C@H](CO)N1C[C@H](C)[C@H](CN(C)C(=O)c2cccc(F)c2)Oc2cc(-c3cccc(F)c3)ccc2S1(=O)=O,-37,0,-2,44,·,·,·,·
CCc1ccc(NC(=O)Cn2cnc3ccccc3c2=O)cc1,·,0,·,·,·,·,·,·
SMILES,Pf Dd2 inh,IDH1 mut inh,KDM4C inh,T cruzi growth-1,T cruzi growth-2,T cruzi growth-3,NIH3T3 tox,3T3 cytotox 2
O=C(c1ccc2c(c1)OCO2)N1CCCCN2[C@H](C1)[C@H](c1ccc(-c3ccccc3)cc1)[C@@H]2CO,-14,·,0,57,·,·,·,·
C[C@@H]1CN([C@H](C)CO)C(=O)Cc2cc(NC(=O)Nc3ccccc3)ccc2O[C@@H]1CN(C)Cc1ccc(Cl)c(Cl)c1,-9,·,-1,102*,108*,41,6,104*
COc1cccc(CN2CC3(CN(CC4CCOCC4)C3)c3c([nH]c4cc(OC)ccc34)[C@@H]2CO)c1,-17,·,-1,·,·,·,·,·
Cc1ccc(N(CC(N)=O)S(=O)(=O)c2ccccc2)cc1,·,0,·,·,·,·,·,·
C[C@H]1CCCCO[C@@H](CN(C)C(=O)Nc2ccc(C(F)(F)F)cc2)[C@@H](C)CN([C@@H](C)CO)C(=O)c2cc(NS(C)(=O)=O)ccc2O1,-41,0,1,109*,107*,35,24,0
COCC#Cc1ccc([C@H]2[C@@H](CO)N3CCCCN(S(=O)(=O)c4ccccc4C)C[C@@H]23)cc1,-41,·,-2,86,·,·,·,·
C[C@@H]1CN([C@H](C)CO)C(=O)Cc2cc(NC(=O)Nc3ccccc3)ccc2O[C@H]1CN(C)CC1CC1,-16,0,0,-38,·,·,·,·
Cc1ccc(S(=O)(=O)Nc2ccc3c(c2)C(=O)N([C@@H](C)CO)C[C@@H](C)[C@H](CN(C)S(=O)(=O)c2ccccc2)OCCCC[C@@H](C)O3)cc1,-51,-2,0,105*,106*,72,7,23
COc1cccc(C(=O)Nc2ccc3c(c2)C(=O)N(C)C[C@H](OC)[C@@H](C)CN(CCc2ccccc2)[C@H](C)CO3)c1,-49,0,0,84,·,·,·,·
C[C@@H]1CN([C@H](C)CO)C(=O)c2cc(NC(=O)Nc3ccc(F)cc3)ccc2O[C@@H](C)CCCCO[C@@H]1CN(C)Cc1ccc(Cl)c(Cl)c1,-79,0,12,101*,96*,105*,-29,-12
